Screens as filed in PubChem.
Calb FLC: C. albicans growth modulation with fluconazole; AID 1979; C. albicans CaCi-2 (fluconazole-resistant clinical isolate) + fluconazole, Alamar Blue growth, 48 h; growth inhibition, % (no concentration beside the values); 300,000 tested, 0.57% active;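 active = growth inhibition above about 58% in most replicates, limit read from the data, passing the limit was not always enough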;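 note: all wells also contain fluconazole at 8 µg/ml as a sub-toxic cotreatment; 0% = median of DMSO wells and 100% = median of geldanamycin control wells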
MC4R ag barr: agonists of human melanocortin 4 receptor (MC4R) beta-arrestin; 360,000 tested, 0.98% active; U2OS MC4R beta-arrestin complementation, luminescence; percent of melanotan II response, DMSO zero; activation, % at 8.9 µM; P32245;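 active = activation above a per-plate cutoff, the mean activation of sample wells on that plate plus 3 SD, cut at about 8% in these data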
Target sequence (P32245 whole entry, looked up): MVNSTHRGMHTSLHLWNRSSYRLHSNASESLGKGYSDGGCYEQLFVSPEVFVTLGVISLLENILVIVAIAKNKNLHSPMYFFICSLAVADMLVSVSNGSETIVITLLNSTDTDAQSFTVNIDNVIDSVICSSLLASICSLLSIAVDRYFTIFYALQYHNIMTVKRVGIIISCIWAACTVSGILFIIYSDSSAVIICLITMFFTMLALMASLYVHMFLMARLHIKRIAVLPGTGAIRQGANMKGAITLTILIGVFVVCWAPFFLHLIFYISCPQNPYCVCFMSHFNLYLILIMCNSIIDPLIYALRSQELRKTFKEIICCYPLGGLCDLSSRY
MC4R antag cAMP: blocks human MC4R cAMP signaling; inhibition, % at 6.5 µM; MC4R-expressing cells, MTII-stimulated cAMP, LANCE TR-FRET; 360,000 tested, 0.48% active; P32245;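 active = inhibition above its plate's cutoff, the mean of tested wells on that plate plus 3 SD, cut at about 29% in these data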;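 note: 0% = Melanotan II alone and 100% = Melanotan II plus saturating MCL0020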
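System: U2OS cells stably expressing human melanocortin 4 receptor (MC4R). Reagent: Melanotan II challenge after compound preincubation. Doses: 6.5 µM. Times: 30-min compound, 1-h challenge, 1-h detection, room temperature. Measured by: TR-FRET with Eu-cAMP and labeled anti-cAMP, 671 nm. Replicates: singlicate.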
GalR3 antagonist: blocks the human galanin receptor 3 | 360,000 tested, 0.44% active | HEK293 GalR3-CNG cAMP membrane potential fluorescence; galR3 body fused to GalR1 C-terminus | inhibition, % at 3 µM | O60755;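 active = inhibition above the screen-wide average plus 3 SD, cut at about 13% in these data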;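 note: forskolin and galanin both at EC90 stimulate the cells; cAMP rise reported by CNG channel membrane potential dye signal; 0% = forskolin plus galanin with DMSO and 100% = forskolin alone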
Target sequence (O60755 1-299 limits assumed): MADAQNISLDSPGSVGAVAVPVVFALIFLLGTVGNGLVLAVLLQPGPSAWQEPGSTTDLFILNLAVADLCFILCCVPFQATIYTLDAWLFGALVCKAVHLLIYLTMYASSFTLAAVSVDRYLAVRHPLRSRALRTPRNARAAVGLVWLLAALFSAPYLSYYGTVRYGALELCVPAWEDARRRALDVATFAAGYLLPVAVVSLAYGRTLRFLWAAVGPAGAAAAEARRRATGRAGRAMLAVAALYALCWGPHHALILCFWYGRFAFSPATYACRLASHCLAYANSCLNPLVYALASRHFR
Efflux pump inh: antifungal efflux pump inhibition, Nile Red retention | S. cerevisiae Candida pump triplex | inhibition, % at 10 µM | 330,000 tested, 0.44% active;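 active = plate passing quality check with inhibition over a set limit, or well fluorescence over plate mean plus 4 SD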;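 note: Nile Red retained in pooled yeast measured as flow cytometry median fluorescence; 0% = buffer negative control and 100% = Enniatin B positive control; higher means more Nile Red kept so more efflux inhibition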
TAG inh: reduces triacylglycerol accumulation in H9c2 cells. AID 651582. inhibition, % at 12.5 µM. Nile Red lipid (TAG) fluorescence; cells loaded with 200 µM oleic acid. 230,000 tested, 0.66% active;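 active = pattern-corrected inhibition of lipid staining of at least 50% with the nuclear-stain viability signal not falling by more than 50%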;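 note: 0% = DMSO wells and 100% = triacsin C control wells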
H9c2 TAG conf: confirmation of triacylglycerol accumulation inhibitors. shares compounds with TAG inh. H9c2 lipid accumulation, Nile Red fluorescence; cells loaded with 200 µM oleic acid. inhibition, % at 12.5 µM. 990 tested, 71% active;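 active = mean inhibition across replicates of 40% or more; inactive = mean inhibition below 40%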;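 note: plate controls were DMSO only wells for no effect and Triacsin C treated wells for full effect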
Starred values were filed as active, the others as inactive; nt = no result given; ! = a repeat was not active. A selection: hits, their analogues and other compounds. The true share with any hit is near 2.9%.

SMILES	Calb FLC	MC4R ag barr	MC4R antag cAMP	GalR3 antagonist	Efflux pump inh	TAG inh	H9c2 TAG conf
COc1cc(OC)c2c(-c3ccccc3)cc(=O)oc2c1C(CCN1CCN(c2ccccc2)CC1)c1ccc(N(C)C)cc1 (stereo not given)	-20	-2	5	1	nt	54*	63*
COc1cc(-c2nnc3n2N=C(c2ccccc2)CS3)cc(OC)c1OC	-8	-3	-37	10	0	90*	66*
COc1cc(NC(=O)c2nccnc2N)cc(C(=O)Nc2cccc(C(F)(F)F)c2)c1	-6	2	9	-8	0	61*!	35
CN(C)c1ccc(CN2CCC(C(=O)NC(c3ccc(F)cc3)c3ccc4ccccc4n3)CC2)cc1 (stereo not given)	nt	-1	6	1	nt	56*	38
CCN(CC(=O)Nc1ccc2c(c1)OCCO2)C(=O)COc1ccc(C(C)=O)cc1	nt	-2	5	-3	nt	8	nt
C/C(=N\N=C1\NC(=O)C(CC(=O)Nc2ccc(Cl)cc2)S1)c1ccco1 (stereo not given)	42	0	-3	-2	0	-8	nt
CCCc1nc2ccc(Cl)cn2c1Cc1ccc(C)cc1	nt	nt	nt	-7	nt	nt	nt
Cc1ccc(-n2c(=O)[nH]c3cc(C(=O)NC4CCN(Cc5ccccc5)CC4)ccc3c2=O)cc1	-4	-2	3	4	0	75*	28
CC(C)NS(=O)(=O)c1ccc(CCC(=O)N2CCCC2)cc1	-2	0	-3	-4	0	4	nt
Cc1nc2ccc(C(=O)N3c4ccccc4N=C(c4ccc(C(F)(F)F)cc4)C3C(=O)NC(C)(C)C)cc2[nH]1 (stereo not given)	nt	nt	nt	-6	nt	nt	nt
CC(C)C[C@H]1C(=O)N2CCC[C@H]2[C@]2(O)O[C@](NC(=O)C3C=C4c5cccc6[nH]c(Br)c(c56)C[C@H]4N(C)C3)(C(C)C)C(=O)N12 (stereo not given in full)	nt	1	23	-7	0	56*	92*
CCN=C1NC(c2ccccc2)C(C(=O)OC)=C(C)N1Cc1ccc(C(F)(F)F)cc1 (stereo not given)	nt	nt	nt	-6	nt	nt	nt
CC1=C(C(=O)NC2CCCc3c2cnn3-c2cccc(C)c2C)OCCO1 (stereo not given)	-1	0	17	0	2	-3	nt
COc1ccc(OC)c(-c2csc(NC(=O)Cc3ccccc3)n2)c1	-3	4	3	-5	0	nt	nt
CC1(C(=O)NS(=O)(=O)c2cccs2)CCN1C(=O)CCc1ccc(Cl)cc1Cl (stereo not given)	nt	-1	0	2	nt	8	nt
O=C(CCl)Nc1cc2[nH]c(=O)[nH]c2cc1Br	-5	-1	-14	11	0	51*	69*
CC1(c2ccccc2)O[C@@H]2C[C@H]3[C@@H]4CCC5=CC(=O)C=C[C@]5(C)[C@@]4(F)[C@@H](O)C[C@]3(C)[C@]2(C(=O)CO)O1 (stereo not given in full)	-7	-2	-1	-7	0	53*	55*
CC(C)CC(=O)Nc1ccc2oc(-c3cccnc3)nc2c1	7	0	-2	-3	0	nt	nt
CCC(CC)NCc1ccc2c(c1)c1ccccc1n2CC	-16	-1	-1	-3	0	52*	37
C=CC[C@@H](CC(=O)N(CCO)Cc1ccccc1)C(=O)N[C@H](COC(=O)[C@@H](CC=C)Cc1ccc(F)cc1)Cc1ccccc1	nt	2	14	-8	0	59*	68*
CCc1nc2c(OCc3ccc(C(F)(F)F)cc3)cccn2c1N(C)C(=O)c1ccc(C)cc1	nt	0	-1	-2	nt	7	nt
CN(C)CC(O)c1ccc(C=Cc2ccc(Cl)cc2)cc1 (stereo not given)	nt	3	19	-9	nt	73*	44*
CSc1cc(-c2ccc(Cl)cc2)n(Cc2ccccc2)c(=O)c1C#N	4	0	7	3	1	64*	36
CCOCCOC(=O)c1[nH]c2c(c1C)C(=O)CC(c1cccs1)C2 (stereo not given)	6	2	-21	-2	0	53*	50*
CCOc1ccc(CCNC(=O)CN(C)S(=O)(=O)c2cccc3nsnc23)cc1OCC	-11	4	-6	2	0	51*	44*
SMILES	Calb FLC	MC4R ag barr	MC4R antag cAMP	GalR3 antagonist	Efflux pump inh	TAG inh	H9c2 TAG conf
O=C1C=C(Nc2ccccc2C(=O)O)c2ccccc2C1=O	41	0	-5	-2	0	-8	nt
CN(C)CCNC=C(C(=O)Nc1ccc(Cl)cc1Cl)C(=O)Nc1ccc(Cl)cc1Cl	-7	3	-5	0	0	102*	92*
C(=CCSc1ccccn1)CSc1ccccn1	nt	nt	nt	-6	nt	nt	nt
CCOC(=O)[C@H]1[C@H]2COc3ccc(Br)cc3[C@@H]2N2C(=O)c3cc(Br)ccc3NC(=O)[C@@]12C	nt	-1	0	-6	nt	63*	52*
CCCCCCCCN1C(=O)[C@@H](CC(=O)N2CCN(C(=O)C3CC3)CC2)C[C@@]2(C(=O)OC)C1=C[C@H](C1CCCC1)O[C@@H]2C	nt	nt	nt	-6	nt	nt	nt
CN(Cc1ccc(Cl)c(Cl)c1)C(C(=O)NCc1ccccc1)c1ccc(C(F)(F)F)cc1 (stereo not given)	nt	nt	nt	-9	nt	nt	nt
CCOC(=O)C1=C[C@@H](C(C)(C)C)N(S(=O)(=O)c2ccc([N+](=O)[O-])cc2)[C@H]1c1ccccc1Cl	nt	nt	nt	-7	nt	nt	nt
CS(=O)(=O)c1sc2nc(-c3cccs3)cc(-c3ccccc3)c2c1N	11	-1	9	-6	0	-13	nt
CCOC(=O)c1sc2nc(CSc3ccccc3)nc(NCCN(C)C)c2c1C	9	0	7	-7	0	52*	62*
C[C@@H]1CN([C@@H](C)CO)C(=O)c2cccc(NC(=O)C3CCCCC3)c2O[C@@H]1CN(C)Cc1ccc(Cl)c(Cl)c1	nt	-1	0	-5	1	55*	70*
CCCCCc1cc(=O)oc2c(C(CCN3CCN(c4ccccc4)CC3)c3ccc(N(C)C)cc3)c(OC)cc(OC)c12 (stereo not given)	-6	-1	13	-2	nt	73*	63*
O=C(Nc1cccnc1Cl)c1cc2c(s1)-c1ccccc1OC2	6	4	11	-11	0	nt	nt
COCCCn1c(SCC(=O)Nc2ccc(NC(=O)c3ccco3)c(OC)c2)nc2ccccc2c1=O	nt	-1	7	-4	0	62*	38
